pIC50: −log10 of the molar value.
Tests used:
[1] = organism: Canis familiaris; assay: AUC in dog; assay type: ADME, organism-based, Canis lupus familiaris, Plasma; details: in vivo
[2] = Half life in rat; assay type: ADME, organism-based; details: in vivo
[3] = Half life in dog; assay type: ADME, organism-based, Canis lupus familiaris; details: in vivo
[4] = organism: Rattus norvegicus; assay: AUC in rat; assay type: ADME, organism-based, Plasma; details: in vivo
[5] = Half life in mouse; assay type: ADME, organism-based; details: in vivo
[6] = organism: Mus musculus; assay: AUC in mouse; assay type: ADME, organism-based, Plasma; details: in vivo
[7] = Oral bioavailability in rat; assay type: ADME, organism-based; details: in vivo
[8] = (§1) Plasma clearance in mouse; assay type: ADME, organism-based; details: plasma
[9] = plasma clearance in dog; assay type: ADME, organism-based, Canis lupus familiaris
[10] = target: 11-beta-hydroxysteroid dehydrogenase 1 (Mus musculus, UniProt P50172); assay: Inhibitory activity against mouse 11beta-HSD1
Chain of 11-beta-hydroxysteroid dehydrogenase 1 (Mus musculus, UniProt P50172) (P50172 whole entry): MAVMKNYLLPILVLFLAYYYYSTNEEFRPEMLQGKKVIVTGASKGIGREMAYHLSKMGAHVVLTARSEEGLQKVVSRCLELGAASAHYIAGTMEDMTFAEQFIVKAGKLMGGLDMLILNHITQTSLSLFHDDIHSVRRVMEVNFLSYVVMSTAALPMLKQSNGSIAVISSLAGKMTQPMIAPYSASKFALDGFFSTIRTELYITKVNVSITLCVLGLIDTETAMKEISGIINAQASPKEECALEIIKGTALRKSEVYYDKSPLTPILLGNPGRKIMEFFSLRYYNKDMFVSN

[11] = Plasma clearance in rat; assay type: ADME, organism-based
[12] = Oral bioavailability in dog; assay type: ADME, organism-based, Canis lupus familiaris; details: in vivo
[13] = Oral bioavailability in mouse; assay type: ADME, organism-based; details: in vivo
[14] = target: T1, 11-beta-hydroxysteroid dehydrogenase type 2 (Mus musculus, UniProt P51661); assay: Inhibitory activity against mouse 11beta-HSD2
T1 sequence (P51661 whole entry): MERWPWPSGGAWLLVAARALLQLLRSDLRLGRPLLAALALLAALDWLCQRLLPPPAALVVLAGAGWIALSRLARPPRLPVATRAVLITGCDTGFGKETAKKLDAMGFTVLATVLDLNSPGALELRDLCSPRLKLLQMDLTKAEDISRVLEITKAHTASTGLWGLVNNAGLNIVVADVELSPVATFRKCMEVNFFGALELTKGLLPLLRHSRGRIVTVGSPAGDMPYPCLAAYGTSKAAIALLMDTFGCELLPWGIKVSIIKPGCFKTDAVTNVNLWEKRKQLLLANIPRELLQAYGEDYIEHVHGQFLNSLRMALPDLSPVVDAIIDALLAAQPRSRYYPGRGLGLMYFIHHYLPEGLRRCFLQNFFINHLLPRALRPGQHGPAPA

[15] = target: T2, 11-beta-hydroxysteroid dehydrogenase 1 (Homo sapiens, UniProt P28845); assay: In vivo inhibition of 11beta-HSD1 at 1 h (10 mg/kg, po) assessed by extent of cortisone to cortisol conversion; assay type: functional, organism-based
Method in brief: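 Oral dosing at 10 mg/kg, followed by exogenous [3H]cortisone as the 11β-HSD1 substrate. In vivo enzyme activity is read out as the extent of conversion to [3H]cortisol, reported as % inhibition.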
Target sequence in this assay (P28845 whole entry, looked up): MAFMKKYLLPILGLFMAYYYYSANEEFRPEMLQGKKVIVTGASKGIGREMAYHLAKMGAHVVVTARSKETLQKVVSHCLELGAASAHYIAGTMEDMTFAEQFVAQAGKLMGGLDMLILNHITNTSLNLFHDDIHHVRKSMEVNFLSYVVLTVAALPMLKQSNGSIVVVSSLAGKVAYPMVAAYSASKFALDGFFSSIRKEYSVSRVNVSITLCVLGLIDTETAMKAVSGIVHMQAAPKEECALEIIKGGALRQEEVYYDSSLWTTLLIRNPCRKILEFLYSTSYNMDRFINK

[16] = target: T2, 11-beta-hydroxysteroid dehydrogenase 1; assay: Inhibitory activity against human 11beta-HSD1
Target sequence in this assay (P28845 whole entry): as the sequence (P28845 whole entry, looked up) above

[17] = organism: Mus musculus; assay: as §1; assay type: ADME, organism-based; details: in vivo
[18] = target: T3, 11-beta-hydroxysteroid dehydrogenase type 2 (Homo sapiens, UniProt P80365); assay: Inhibitory activity against human 11beta-HSD2
T3 sequence (P80365 whole entry): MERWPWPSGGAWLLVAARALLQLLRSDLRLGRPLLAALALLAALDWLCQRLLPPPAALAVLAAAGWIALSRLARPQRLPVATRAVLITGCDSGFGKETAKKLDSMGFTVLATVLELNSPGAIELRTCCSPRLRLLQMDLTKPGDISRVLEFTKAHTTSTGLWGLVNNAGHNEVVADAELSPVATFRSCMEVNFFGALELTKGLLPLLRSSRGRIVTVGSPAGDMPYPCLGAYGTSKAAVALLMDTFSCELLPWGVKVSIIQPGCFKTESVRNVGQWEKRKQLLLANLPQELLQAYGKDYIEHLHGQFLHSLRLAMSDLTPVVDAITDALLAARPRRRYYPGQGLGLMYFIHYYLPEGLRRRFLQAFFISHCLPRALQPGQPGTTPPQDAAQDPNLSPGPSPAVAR

[19] = target: T4, 11-beta-hydroxysteroid dehydrogenase type 2 (Homo sapiens) (UniProt P80365); assay: Inhibitory activity against human 11beta-HSD2 at 4 uM
T4 sequence (whole entry): T3 sequence (P80365 whole entry)

SMILES: Cn1c(-c2ccccc2C(F)(F)F)nnc1C12CCC(c3nc(-c4ccc(F)cc4)no3)(CC1)CC2
- AUC [1]: 9.55 uMh
- half-life [2]: 5.1 h
- half-life [3]: 9.87 h
- AUC [4]: 6.2 uMh
- half-life [5]: 17.7 h
- AUC [6]: 5.7 uMh
- bioavailability [7]: 83%
- clearance [8]: 5.88 mL/min/kg
- clearance [9]: 3.51 mL/min/kg
- pIC50 [10]: 8.72
- clearance [11]: 5.39 mL/min/kg
- bioavailability [12]: 100%
- bioavailability [13]: 58%

SMILES: Cn1c(-c2ccccc2S(C)(=O)=O)nnc1C12CCC(c3nc(-c4ccc(F)cc4)no3)(CC1)CC2
- pIC50 [10]: 7.54

SMILES: Cn1c(-c2ccccc2Cl)nnc1C12CCC(c3nc(-c4ccc(F)cc4)no3)(CC1)CC2
- pIC50 [10]: 8.49

SMILES: Cn1c(-c2ccccc2C(F)(F)F)nnc1C12CCC(c3noc(-c4ccc(F)cc4)n3)(CC1)CC2
- pIC50 [10]: > 9.00

SMILES: COc1ccc(-c2noc(C34CCC(c5nnc(-c6ccccc6C(F)(F)F)n5C)(CC3)CC4)n2)cn1
- pIC50 [10]: 8.35

SMILES: Cn1c(-c2ccccc2C(F)(F)F)nnc1C12CCC(c3nc(-c4ccc(=O)n(C)c4)no3)(CC1)CC2
- pIC50 [10]: 7.66

SMILES: Clc1ccc(-c2noc(C34CCC(c5nnc6n5CCCCCC6)(CC3)CC4)n2)cc1
- pIC50 [14]: 5.40
- pIC50 [10]: 7.77

SMILES: COc1cc(O)ccc1-c1nnc(C23CCC(c4nc(-c5ccc(F)cc5)no4)(CC2)CC3)n1C
- pIC50 [10]: 8.64

SMILES: Cn1c(-c2ccccc2OC(F)F)nnc1C12CCC(c3nc(-c4ccc(F)cc4)no3)(CC1)CC2
- pIC50 [10]: 8.28

SMILES: CCCCCC12CCC(c3nnc4n3CCCCCC4)(CC1)CC2
- inhibition [15]: 74%
- pIC50 [16]: 8.30
- pIC50 [14]: 5.68
- CL [17]: 14.1 mL/min/kg
- pIC50 [10]: 8.52
- pIC50 [18]: 6.74
- bioavailability [13]: 6%

SMILES: Cn1c(-c2ccccc2C(F)(F)F)nnc1C12CCC(c3nc(-c4ccc(S(=O)(=O)C(F)(F)F)cc4)no3)(CC1)CC2
- pIC50 [10]: > 9.01

SMILES: Cn1c(-c2ccccc2C(F)(F)F)nnc1C12CCC(c3nnc(-c4ccc(F)cc4)o3)(CC1)CC2
- pIC50 [10]: 8.30

SMILES: CCCCCC12CCC(c3nnc(-c4ccccc4C(F)(F)F)n3C)(CC1)CC2
- inhibition [15]: 99%
- pIC50 [16]: 8.70
- clearance [8]: 273 mL/min/kg
- pIC50 [10]: 8.52
- bioavailability [13]: 21%

SMILES: Cn1c(-c2ccccc2C(F)(F)F)nnc1C12CCC(c3nc(-c4ccc(Cl)cc4)no3)(CC1)CC2
- pIC50 [10]: 8.70

SMILES: Cn1c(-c2ccccc2C(F)(F)F)nnc1C12CCC(c3n[nH]c(-c4ccc(F)cc4)n3)(CC1)CC2
- pIC50 [10]: 8.80

SMILES: COC(=O)C12CCC(c3nnc4n3CCCCCC4)(CC1)CC2
- pIC50 [16]: 6.96
- pIC50 [14]: < 5.40
- pIC50 [10]: 7.17
- pIC50 [18]: < 5.40

SMILES: Cn1c(-c2ccccc2C(F)(F)F)nnc1C12CCC(c3nc(-c4cccc(S(C)(=O)=O)c4)no3)(CC1)CC2
- pIC50 [10]: 8.02

SMILES: Cn1c(-c2ccccc2C(F)(F)F)nnc1C12CCC(c3nc(-c4ccc(S(C)(=O)=O)cc4)no3)(CC1)CC2
- pIC50 [10]: 8.74

SMILES: COc1ccc(-c2nnc(C34CCC(c5nc(-c6ccc(F)cc6)no5)(CC3)CC4)n2C)c(Cl)c1
- pIC50 [10]: 7.92

SMILES: Cn1c(-c2ccccc2C(F)(F)F)nnc1C12CCC(c3nc(-c4ccc(F)cc4)c[nH]3)(CC1)CC2
- pIC50 [10]: 8.62

SMILES: C1CCCn2c(nnc2C23CCC(c4nc(CC5CC5)no4)(CC2)CC3)CC1
- inhibition [19]: 61%
- pIC50 [16]: 6.77
- pIC50 [14]: < 5.40
- pIC50 [10]: > 8.41

SMILES: Cc1noc(C23CCC(c4nnc5n4CCCCCC5)(CC2)CC3)n1
- pIC50 [16]: 6.54
- pIC50 [14]: < 5.40
- pIC50 [10]: 6.87
- pIC50 [18]: < 5.40

SMILES: Cn1c(-c2ccccc2C(F)(F)F)nnc1C12CCC(c3nc(-c4ccc(C(O)C(F)(F)F)cc4)no3)(CC1)CC2 (stereo not given)
- pIC50 [10]: > 9.00

— ChEMBL document CHEMBL1141865, “Discovery of 4-heteroarylbicyclo[2.2.2]octyltriazoles as potent and selective inhibitors of 11beta-HSD1: novel therapeutic agents for the treatment of metabolic syndrome” (Bioorg Med Chem Lett, 2005)
